Screening data as filed in PubChem.
Lipid droplet: inhibitors of hepatocyte lipid droplet formation, primary screen, imaging, high-throughput imaging, BODIPY stain | AML12 mouse hepatocytes, oleate lipid droplets | inhibition, % at 6.5 µM | hit rate 0.4% among 240,000 | AID 1656, 2009;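 active = lipid droplet intensity inhibited by at least 50%, with more than 500 cells counted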
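material = mouse AML12 hepatocyte cell line, fixed after treatment | also added = 100 µM oleic acid challenge | doses = compound at 6.5 µM only | schedule = overnight exposure | technique = Image-based BODIPY and DAPI two-channel analysis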
aDG glyco act: activators of alpha-DG glycosylation, primary screen, uHTS, Pro5-aDG cells, AlphaScreen; alpha-DG glycosylation AlphaScreen (IIH6); 0% Pro5, 100% B10-LARGE cell signal; activation, % at 10 µM; hit rate 0.22% among 360,000; AID 624168, 2012;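 active = activation of at least 8% versus controls, or a plate z-score of at least 8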;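 also: Pro5 are CHO cells carrying HIG-tagged alpha-DG that lacks glycosylation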
MPTP inh: mitochondrial permeability transition pore inhibitors, primary screen, biochemical, isolated mouse mitochondria, absorbance | hit rate 1.4% among 360,000 | inhibition, % at 10 µM | Ca2+ swelling absorbance, 30 min | AID 602449, 2012;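 active = inhibition of 50% or more, scaled per plate between neutral and stimulator controls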;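 also: 0% = DMSO wells given calcium and 100% = 1 mM EGTA wells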
ADAM10 inh: human ADAM10 inhibitors, primary screen, biochemical, QFRET, HTS; inhibition, % at 7 µM; recombinant ADAM10, EDANS/DABCYL FRET peptide cleavage, 3 h; hit rate 0.62% among 370,000;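 active = inhibition above a per-campaign cutoff equal to the mean of compounds falling between control-based bounds plus 3 SD, cut at about 20% in these data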;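 also: 0% = DMSO wells while the 100% control is not disclosed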
V-ATPase pHluor: regulators of yeast V-ATPase proton pumping, primary screen, pHLuorin cytosolic pH fluorescence. S. cerevisiae. response, % at 10 µM. hit rate 0.37% among 350,000; in the data active = response mostly above about 7.3%, no sharp cut-off; inactive = mostly below about 5.4%; also: actives read high
ADAM17 inh: ADAM17 inhibitors, primary screen, biochemical, QFRET; recombinant ADAM17, EDANS/DABCYL FRET peptide cleavage; inhibition, % at 6.95 µM; hit rate 0.83% among 370,000;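 active = inhibition above the mean of compounds lying between control limits plus 3 SD, set per campaign, cut at about 8.5% in these data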;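 also: 0% = DMSO-only wells as the low control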
Target sequence (P78536 215-824 limits assumed): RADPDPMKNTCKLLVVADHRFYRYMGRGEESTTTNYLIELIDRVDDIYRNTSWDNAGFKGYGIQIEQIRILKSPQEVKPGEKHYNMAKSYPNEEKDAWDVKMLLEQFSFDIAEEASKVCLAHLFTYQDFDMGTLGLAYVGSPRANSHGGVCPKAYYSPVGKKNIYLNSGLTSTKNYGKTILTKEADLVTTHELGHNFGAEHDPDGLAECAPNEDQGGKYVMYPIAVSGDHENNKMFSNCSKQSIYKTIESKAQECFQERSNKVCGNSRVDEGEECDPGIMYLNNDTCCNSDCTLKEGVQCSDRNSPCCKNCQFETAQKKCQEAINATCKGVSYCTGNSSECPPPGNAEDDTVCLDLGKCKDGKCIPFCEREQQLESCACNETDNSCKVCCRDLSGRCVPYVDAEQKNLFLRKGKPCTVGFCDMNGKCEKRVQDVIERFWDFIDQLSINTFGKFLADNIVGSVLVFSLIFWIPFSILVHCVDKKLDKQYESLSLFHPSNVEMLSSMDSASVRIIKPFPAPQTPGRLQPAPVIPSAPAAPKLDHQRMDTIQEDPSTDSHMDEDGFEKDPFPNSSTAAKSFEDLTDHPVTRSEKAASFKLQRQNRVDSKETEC
ADAM10 ctr: ADAM10 inhibitors, counter-screen for ADAM17 exosite inhibitor project, biochemical, FRET, human ADAM10; shares compounds with ADAM17 inh; recombinant ADAM10, EDANS/DABCYL FRET peptide cleavage, 3 h; inhibition, % at 6.95 µM; hit rate 47% among 2,900; AID 743256, 2014;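 active = mean inhibition over the triplicate runs exceeds the activity threshold set in the earlier primary screen, cut at about 20% in these data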;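 also: 0% = DMSO wells and 100% = marimastat wells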
ADAM17 confirm: ADAM17 inhibitors, hit retest, confirmation, biochemical, QFRET peptide cleavage; shares compounds with ADAM17 inh; recombinant ADAM17, EDANS/DABCYL QFRET peptide cleavage; inhibition, % at 6.95 µM; hit rate 65% among 2,900; AID 743257, 2014;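 active = mean inhibition across replicates above the hit cutoff set in the primary screen, cut at about 8.5% in these data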;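 also: 0% = DMSO wells and 100% = marimastat wells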
* hit, by the source's call; . = no result shown. Compounds with a hit are over-represented: about 3.1% of the library has one in this group of screens.

SMILES	Lipid droplet	aDG glyco act	MPTP inh	ADAM10 inh	V-ATPase pHluor	ADAM17 inh	ADAM10 ctr	ADAM17 confirm
C[N+]1=C(N)N[C@@]2(C=C3CCCCC3n3c(=O)n(-c4ccccc4)c(=O)n32)C1 (stereo partly specified)	.	.	.	-10	.	-1	.	.
Cc1cccc(C)c1NC(=O)CN(C)C(=O)c1cc([N+](=O)[O-])ccc1N1CCOCC1	-47	0	-1	1	0	-4	.	.
Cc1ccc(NC(=O)/C=C/c2cccc(C(F)(F)F)c2)cc1	-26	0	17	9	-1	4	.	.
Cc1cc(-c2ccccc2)n(-c2cc(N/N=C/c3ccccc3O)ncn2)n1	-74	0	4	3	-4	8.7*	9	7
CC(=O)N(C)c1ccc(N=Nc2ccc3ncccc3c2)cc1	.	0	-1	17	1	9.6*	1	5
CC(=O)N1CCN(C2=Nc3ccccc3Sc3ccccc32)CC1	.	.	.	3	.	3	.	.
CC(=O)c1cccc(NC(=O)C(OC(=O)c2cccc(S(=O)(=O)N(C)c3ccccc3)c2)c2ccccc2)c1 (stereo unspecified)	3	0	5	15	-2	9.1*	24*	12*
COC(=O)[C@]12C[C@H](CC(=O)NCCCCc3ccccc3)C(=O)N(Cc3cccc4ccccc34)C1=C[C@H](C(C)C)O[C@@H]2C1CC1	.	.	.	6	.	9.6*	12	12*
C=CCN1[C@H](C#N)[C@@H](c2ccc(C#Cc3ccccc3OC)cc2)[C@H]1CO	.	.	.	-74	.	-22	.	.
CCCCNS(=O)(=O)c1ccc2nc(SCC(=O)Nc3ccccc3Cl)[nH]c2c1	-3	0	20	20	0	9.9*	26*	12*
Cc1cccc(NC(=O)Nc2ccccc2C(=O)N2CCCC2)c1	.	.	.	0	.	0	.	.
Cn1c(Cc2cccs2)nnc1SCC(=O)Nc1ccc2c(c1)OCO2	.	.	.	-6	.	0	.	.
O=S(=O)(c1cccs1)N1CCN(c2ccc(Cl)cc2)CC1	-1	0	-2	-9	0	-1	.	.
Cc1ccc(NC(=O)c2cc([N+](=O)[O-])ccc2NCc2cccnc2)cc1	.	0	3	12	-3	9.2*	15	9
Cc1cccc(C)c1-n1nnnc1C1(C)Cn2nccc2C(=O)N1Cc1ccc(F)cc1 (stereo unspecified)	.	.	.	4	.	0	.	.
COC1=C[C@H](C(=O)NC2CCN(Cc3ccccc3)CC2)[C@@]2(C)Cc3ccccc3[C@H]2CC1=O	.	.	.	-2	.	2	.	.
O=C(OCCOc1cccc(Cl)c1)c1cc(S(=O)(=O)N2CCOCC2)ccc1F	.	0	-2	6	-3	10*	12	6
CCNS(=O)(=O)c1ccc2nc(NC(=O)/C=C/c3cc(OC)c(OC)c(OC)c3)sc2c1	-6	0	2	-190	-26	-61	.	.
CCCCN1C(=O)/C(=C/C=C2\SCCN2C)SC1=S	8	-1	1	15	-2	12*	25*	16*
Cc1ccc(CNC(=O)Cn2ccc3cc(S(=O)(=O)N4CCCCCC4)ccc32)cc1	6	1	-1	3	0	8.8*	-3	7
Cc1ccc2c(c1)[C@H]1[C@H](CO2)[C@H](c2ccccc2)[C@]2(C)C(=O)N(Cc3ccc(Cl)cc3)CC(=O)N12	.	0	-2	15	-1	12*	10	12*
Cc1ccc(-n2c(SCC(=O)NNC(=S)Nc3ccccc3)nc3ccccc3c2=O)cc1	-1	0	4	13	2	12*	37*	11*
O=C(Nc1ccc(N2CCN(C(=O)c3cccs3)CC2)c(Cl)c1)c1ccco1	-4	2	-2	3	-1	9.0*	5	9
CCOc1ccc(CCNC(=O)COC(=O)c2ccc(S(=O)(=O)N3CCCC3)cc2)cc1OCC	.	0	1	3	2	0	.	.
COc1cc(C=C(c2nc3ccccc3s2)c2nc3ccccc3s2)ccc1O	11	0	4	18	0	9.6*	20*	14*
SMILES	Lipid droplet	aDG glyco act	MPTP inh	ADAM10 inh	V-ATPase pHluor	ADAM17 inh	ADAM10 ctr	ADAM17 confirm
COc1ccc(NC(=O)CC2C(=O)N(C)C(=S)N2Cc2ccncc2)cc1 (stereo unspecified)	-11	0	0	9	-2	9.1*	1	2
CC1CCCN(S(=O)(=O)c2ccc(NC(=O)Cn3nnc(-c4ccccc4F)n3)cc2)C1 (stereo unspecified)	-21	0	45	17	0	10*	16	11*
O=C(Nc1cccc([N+](=O)[O-])c1)c1ccccc1	-26	0	2	0	1	-5	.	.
Cc1cccc(-n2c(Cc3ccccc3)nnc2SCC(=O)N2CCOCC2)c1	.	0	0	15	4	12*	-2	3
CCOc1cccc(OCCOc2ccc(C(=O)c3ccccc3)cc2)c1	0	0	4	10	1	10*	20	14*
O=C(OC12CCCN(C1)/C(=C/c1ccc(Cl)cc1)C2)C1CCCCC1 (stereo unspecified)	.	.	.	-14	.	-3	.	.
CCc1nc2c(OCCC3CCCCC3)cccn2c1N(C)C(=O)c1cccs1	.	0	-1	17	.	9.4*	21*	12*
Cc1ccccc1NC(=O)Nc1ccc2c(c1)C(=O)N(C)[C@H]1CC[C@H](CC(=O)NCC3CC3)O[C@@H]1CO2	.	.	.	5	.	-10	.	.
CCOc1ccc(CCNC(=O)CN2C(=O)c3cccnc3Oc3ccc(Cl)cc32)cc1	-3	0	-1	3	1	11*	21*	19*
COc1cccc(OC(C)CCN2CCC(C(O)(c3ccccc3)c3ccccc3)CC2)c1 (stereo unspecified)	.	.	.	0	.	-1	.	.
Cc1ccc(NC(=O)C(OC(=O)c2cc(C)oc2C)c2ccccc2)cc1 (stereo unspecified)	2	0	3	14	-2	11*	16	12*
